Measurements as given in ChEMBL document CHEMBL1140227, “Histone deacetylase inhibitors through click chemistry” (J Med Chem, 2008).

Legend:
Format in all cases: functional
HCT-116 = experiment: Growth inhibition of human HCT116 cells at 10 uM relative to control; conditions: values are per cent of control
Method in brief: (§1)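 Single-dose preliminary screen in the NCI human cancer cell line panel, run by the NIH. Percent inhibition of cell line growth was calculated by comparison with untreated samples.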

HCT-15 = experiment: Growth inhibition of human HCT15 cells at 10 uM relative to control; conditions: values are per cent of control; method in brief: as §1
HT-29 = experiment: Growth inhibition of human HT-29 cells at 10 uM relative to control; conditions: values are per cent of control; method in brief: as §1
KM12 = experiment: Growth inhibition of human KM12 cells at 10 uM relative to control; conditions: values are per cent of control; method in brief: as §1
SW-620 = experiment: Growth inhibition of human SW620 cells at 10 uM relative to control; conditions: values are per cent of control
Method in brief: (§2)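 Single-dose NCI human tumour cell line screen, run by the NIH. Percent inhibition of cell line growth was calculated by comparison with untreated samples.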

BT-549 = experiment: Growth inhibition of human BT549 cells at 10 uM relative to control; conditions: values are per cent of control; method in brief: as §1
[1] = Growth inhibition of human Hs 578T cells at 10 uM relative to control; conditions: values are per cent of control; method in brief: as §1
MCF7 = experiment: Growth inhibition of human MCF7 cells at 10 uM relative to control; conditions: values are per cent of control; method in brief: as §1
MDA-MB-231 = experiment: Growth inhibition of human MDA-MB-231 cells at 10 uM relative to control; conditions: values are per cent of control; method in brief: as §1
MDA-MB-435 = experiment: Growth inhibition of human MDA-MB-435 cells at 10 uM relative to control; conditions: values are per cent of control; method in brief: as §1
MDA-MB-468 = experiment: Growth inhibition of human MDA-MB-468 cells at 10 uM relative to control; conditions: values are per cent of control; method in brief: as §1
NCI/ADR-RES = experiment: Growth inhibition of human NCI/ADR-RES cells at 10 uM relative to control; conditions: values are per cent of control; method in brief: as §1
T47D = experiment: Growth inhibition of human T47D cells at 10 uM relative to control; conditions: values are per cent of control; method in brief: as §2
IGROV-1 = experiment: Growth inhibition of human IGROV1 cells at 10 uM relative to control; conditions: values are per cent of control; method in brief: as §1
OVCAR-3 = experiment: Growth inhibition of human OVCAR-3 cells at 10 uM relative to control; conditions: values are per cent of control; method in brief: as §1
OVCAR-4 = experiment: Growth inhibition of human OVCAR4 cells at 10 uM relative to control; conditions: values are per cent of control; method in brief: as §1
OVCAR-5 = experiment: Growth inhibition of human OVCAR5 cells at 10 uM relative to control; conditions: values are per cent of control; method in brief: as §1
OVCAR-8 = experiment: Growth inhibition of human OVCAR8 cells at 10 uM relative to control; conditions: values are per cent of control; method in brief: as §1
SK-OV-3 = experiment: Growth inhibition of human SKOV3 cells at 10 uM relative to control; conditions: values are per cent of control; method in brief: as §1
CCRF-CEM = experiment: Growth inhibition of human CCRF-CEM cells at 10 uM relative to control; conditions: values are per cent of control; method in brief: as §1
HL-60(TB) = experiment: Growth inhibition of human HL-60(TB) cells at 10 uM relative to control; conditions: read-out: INH
Method in brief: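 Single-dose cell line screen run by the NCI (NIH) in its human cancer cell line panel, which includes the leukemia line HL-60(TB). Percent growth inhibition was calculated by comparison with untreated samples.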

K562 = experiment: Growth inhibition of human K562 cells at 10 uM relative to control; conditions: values are per cent of control; method in brief: as §1
MOLT-4 = experiment: Growth inhibition of human MOLT4 cells at 10 uM relative to control; conditions: values are per cent of control; method in brief: as §1
[2] = Growth inhibition of human RPMI8266 cells at 10 uM relative to control; conditions: values are per cent of control; method in brief: as §1
786-0 = experiment: Growth inhibition of human 786-0 cells at 10 uM relative to control; conditions: values are per cent of control; method in brief: as §1
A498 = experiment: Growth inhibition of human A498 cells at 10 uM relative to control; conditions: values are per cent of control; method in brief: as §1
ACHN = experiment: Growth inhibition of human ACHN cells at 10 uM relative to control; conditions: values are per cent of control; method in brief: as §1
CAKI-1 = experiment: Growth inhibition of human Caki1 cells at 10 uM relative to control; conditions: values are per cent of control; method in brief: as §1
SN12C = experiment: Growth inhibition of human SN12C cells at 10 uM relative to control; conditions: values are per cent of control; method in brief: as §1
TK-10 = experiment: Growth inhibition of human TK10 cells at 10 uM relative to control; conditions: values are per cent of control; method in brief: as §2
UO-31 = experiment: Growth inhibition of human UO31 cells at 10 uM relative to control; conditions: values are per cent of control; method in brief: as §2
LOX IMVI = experiment: Growth inhibition of human LOXIMVI cells at 10 uM relative to control; conditions: values are per cent of control; method in brief: as §1
M14 = experiment: Growth inhibition of human M14 cells at 10 uM relative to control; conditions: values are per cent of control; method in brief: as §1
Malme-3M = experiment: Growth inhibition of human MALME-3M cells at 10 uM relative to control; conditions: values are per cent of control; method in brief: as §1
SK-MEL-2 = experiment: Growth inhibition of human SK-MEL-2 cells at 10 uM relative to control; conditions: values are per cent of control; method in brief: as §1
SK-MEL-28 = experiment: Growth inhibition of human SK-MEL-28 cells at 10 uM relative to control; conditions: values are per cent of control; method in brief: as §1
SK-MEL-5 = experiment: Growth inhibition of human SK-MEL-5 cells at 10 uM relative to control; conditions: values are per cent of control; method in brief: as §1
UACC-257 = experiment: Growth inhibition of human UACC257 cells at 10 uM relative to control; conditions: values are per cent of control; method in brief: as §2
UACC-62 = experiment: Growth inhibition of human UACC62 cells at 10 uM relative to control; conditions: values are per cent of control; method in brief: as §2
DU-145 = experiment: Growth inhibition of human DU145 cells at 10 uM relative to control; conditions: values are per cent of control; method in brief: as §1
PC-3 = experiment: Growth inhibition of human PC3 cells at 10 uM relative to control; conditions: values are per cent of control; method in brief: as §1
SF-268 = experiment: Growth inhibition of human SF268 cells at 10 uM relative to control; conditions: values are per cent of control; method in brief: as §1
SF-295 = experiment: Growth inhibition of human SF295 cells at 10 uM relative to control; conditions: values are per cent of control; method in brief: as §1
SF-539 = experiment: Growth inhibition of human SF539 cells at 10 uM relative to control; conditions: values are per cent of control; method in brief: as §1
SNB-19 = experiment: Growth inhibition of human SNB19 cells at 10 uM relative to control; conditions: values are per cent of control; method in brief: as §1
SNB-75 = experiment: Growth inhibition of human SNB75 cells at 10 uM relative to control; conditions: values are per cent of control; method in brief: as §2
U-251 = experiment: Growth inhibition of human U251 cells at 10 uM relative to control; conditions: values are per cent of control; method in brief: as §2
cells = conditions: Homo sapiens, Cancer cell lines
A549 = experiment: Growth inhibition of human A549 cells at 10 uM relative to control; conditions: values are per cent of control; method in brief: as §1
EKVX = experiment: Growth inhibition of human EKVX cells at 10 uM relative to control; conditions: values are per cent of control; method in brief: as §1
HOP-62 = experiment: Growth inhibition of human HOP62 cells at 10 uM relative to control; conditions: values are per cent of control; method in brief: as §1
NCI-H226 = experiment: Growth inhibition of human NCI-H226 cells at 10 uM relative to control; conditions: values are per cent of control; method in brief: as §1
NCI-H23 = experiment: Growth inhibition of human NCI-H23 cells at 10 uM relative to control; conditions: values are per cent of control; method in brief: as §1
NCI-H322M = experiment: Growth inhibition of human NCI-H322M cells at 10 uM relative to control; conditions: values are per cent of control; method in brief: as §1
NCI-H460 = experiment: Growth inhibition of human NCI-H460 cells at 10 uM relative to control; conditions: values are per cent of control; method in brief: as §1
NCI-H522 = experiment: Growth inhibition of human NCI-H522 cells at 10 uM relative to control; conditions: values are per cent of control; method in brief: as §1
COLO 205 = experiment: Growth inhibition of human COLO205 cells at 10 uM relative to control; conditions: values are per cent of control; method in brief: as §1
HCC 2998 = experiment: Growth inhibition of human HCC2998 cells at 10 uM relative to control; conditions: values are per cent of control; method in brief: as §1

O=C(NO)c1cn(C/C=C/c2ccccc2)nn1
growth, % of control at 10 µM (HCT-116): 100%
growth, % of control at 10 µM (HCT-15): 98.8%
growth, % of control at 10 µM (HT-29): 104%
growth, % of control at 10 µM (KM12): 104%
growth, % of control at 10 µM (SW-620): 98.4%
growth, % of control at 10 µM (BT-549): 107%
growth, % of control at 10 µM [1]: 95.5%
growth, % of control at 10 µM (MCF7): 122%
growth, % of control at 10 µM (MDA-MB-231): 96.1%
growth, % of control at 10 µM (MDA-MB-435): 103%
growth, % of control at 10 µM (MDA-MB-468): 105%
growth, % of control at 10 µM (NCI/ADR-RES): 107%
growth, % of control at 10 µM (T47D): 97.8%
growth, % of control at 10 µM (IGROV-1): 89.4%
growth, % of control at 10 µM (OVCAR-3): 97.1%
growth, % of control at 10 µM (OVCAR-4): 94.3%
growth, % of control at 10 µM (OVCAR-5): 104%
growth, % of control at 10 µM (OVCAR-8): 106%
growth, % of control at 10 µM (SK-OV-3): 107%
growth, % of control at 10 µM (CCRF-CEM): 61%
growth, % of control at 10 µM (HL-60(TB)): 94.5%
growth, % of control at 10 µM (K562): 119%
growth, % of control at 10 µM (MOLT-4): 79.6%
growth, % of control at 10 µM [2]: 94.5%
growth, % of control at 10 µM (786-0): 132%
growth, % of control at 10 µM (A498): 95.2%
growth, % of control at 10 µM (ACHN): 101%
growth, % of control at 10 µM (CAKI-1): 95%
growth, % of control at 10 µM (SN12C): 95.3%
growth, % of control at 10 µM (TK-10): 130%
growth, % of control at 10 µM (UO-31): 72.7%
growth, % of control at 10 µM (LOX IMVI): 90.2%
growth, % of control at 10 µM (M14): 106%
growth, % of control at 10 µM (Malme-3M): 110%
growth, % of control at 10 µM (SK-MEL-2): 95.7%
growth, % of control at 10 µM (SK-MEL-28): 104%
growth, % of control at 10 µM (SK-MEL-5): 148%
growth, % of control at 10 µM (UACC-257): 125%
growth, % of control at 10 µM (UACC-62): 102%
growth, % of control at 10 µM (DU-145): 167%
growth, % of control at 10 µM (PC-3): 77.6%
growth, % of control at 10 µM (SF-268): 92.8%
growth, % of control at 10 µM (SF-295): 108%
growth, % of control at 10 µM (SF-539): 135%
growth, % of control at 10 µM (SNB-19): 94.9%
growth, % of control at 10 µM (SNB-75): 79.8%
growth, % of control at 10 µM (U-251): 90.1%
inhibition at 10 µM (cells): > 95%
growth, % of control at 10 µM (A549): 107%
growth, % of control at 10 µM (EKVX): 89.9%
growth, % of control at 10 µM (HOP-62): 92.4%
growth, % of control at 10 µM (NCI-H226): 91.1%
growth, % of control at 10 µM (NCI-H23): 104%
growth, % of control at 10 µM (NCI-H322M): 109%
growth, % of control at 10 µM (NCI-H460): 131%
growth, % of control at 10 µM (NCI-H522): 92.5%
growth, % of control at 10 µM (COLO 205): 133%
growth, % of control at 10 µM (HCC 2998): 105%
